CSC inhib: cancer stem cell viability inhibitors, primary screen, luminescence; hit rate 1.1% among 300,000; AID 2717, 2010; cancer stem cell-like cells viability; inhibition, % at 7.5 µM; in the data active = inhibition above about 75%; inconclusive = no clear call, values can overlap the other calls; tested in HMLE shEcad cells
T cruzi repl: inhibitors of intracellular T. cruzi growth, primary screen, luminescence, NIH3T3 host cells; inhibition, % (concentration not given with the values); T. cruzi beta-gal in NIH3T3, 90 h; hit rate 1.4% among 300,000;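 active = mean inhibition across valid replicates above about 55%, limit read from the data; inconclusive = mean below that limit but half or more replicates reach it; inactive = mean below it, under half of replicates reach it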;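 also: signal also drops with host cell toxicity which is not excluded here; 0% = plate median of DMSO wells and 100% = zero luminescence signal; higher percent means less beta-gal luminescence so fewer parasites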
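Assay system: NIH/3T3 host cells with β-galactosidase reporter T. cruzi; input: 5,000 host fibroblasts per well; compound: single 50 nL compound addition per well in DMSO; timing: ≥90 h infection period, 3 h prior cell attachment; measured by: GalScreen β-gal luminescence, detergent lysis, 60 min; evaluation: percent inhibition of parasite-derived β-gal signal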
Calb FLC: C. albicans growth inhibition with fluconazole, primary screen, CaCi-2 strain, Alamar Blue fluorescence | C. albicans CaCi-2 (fluconazole-resistant clinical isolate) + fluconazole, 48 h | growth inhibition, % (no concentration beside the values) | hit rate 0.57% among 300,000;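 active = growth inhibition above about 58% in most replicates, limit read from the data, passing the limit was not always enough; inconclusive = exactly half the replicates above a set limit; inactive = most replicates below a set limit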;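 also: all wells also contain fluconazole at 8 µg/ml as a sub-toxic cotreatment; 0% = median of DMSO wells and 100% = median of geldanamycin control wells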
SKKanGAS inh: S. pyogenes SKKanGAS growth inhibitors in kanamycin, primary screen, streptokinase expression inhibitor project, SKKanGAS strain, BacTiter-Glo luminescence | 6 h | hit rate 1.3% among 300,000 | AID 1662, 2009 | inhibition, % at 7.5 µM;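 active = mean replicate score, as percent of positive control median, at least 50; inconclusive = mean below 50 but one replicate at or above 50; inactive = mean and every replicate below 50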;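 also: strain carries kanamycin resistance gene driven by streptokinase promoter and grows in 40 µg/ml kanamycin; loss of luminescence reflects streptokinase promoter inhibition or plain growth inhibition; 0% = median of DMSO wells and 100% = positive control at its reference dose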
Mdm2 MdmX PPI: inhibitors of human Mdm2-MdmX association, primary screen, cell-based, luminescence, split luciferase, SaOS-2, uHTS. Protein Mdm4 (Homo sapiens) + E3 ubiquitin-protein ligase Mdm2 (Homo sapiens), …. SaOS-2 split-luciferase Mdm2/MdmX complementation. inhibition, % at 8 µM. hit rate 3% among 330,000. AID 485346, 2010;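 active = inhibition of at least 50% at 8 µM in the primary screen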
Target sequence (O15151 whole entry, looked up): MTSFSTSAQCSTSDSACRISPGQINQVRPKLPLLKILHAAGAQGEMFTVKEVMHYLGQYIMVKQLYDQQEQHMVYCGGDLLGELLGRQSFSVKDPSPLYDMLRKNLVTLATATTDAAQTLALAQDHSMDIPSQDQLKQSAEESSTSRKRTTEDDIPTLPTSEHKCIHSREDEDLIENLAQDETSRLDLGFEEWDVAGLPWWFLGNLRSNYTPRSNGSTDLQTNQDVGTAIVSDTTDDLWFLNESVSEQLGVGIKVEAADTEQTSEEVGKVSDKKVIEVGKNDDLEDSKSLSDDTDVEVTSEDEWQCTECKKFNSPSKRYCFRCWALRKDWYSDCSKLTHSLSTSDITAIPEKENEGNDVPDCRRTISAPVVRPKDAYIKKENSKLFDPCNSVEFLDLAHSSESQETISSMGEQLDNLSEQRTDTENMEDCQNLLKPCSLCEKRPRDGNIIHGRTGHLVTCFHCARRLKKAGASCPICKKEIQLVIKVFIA
Target sequence (Q00987 whole entry, looked up): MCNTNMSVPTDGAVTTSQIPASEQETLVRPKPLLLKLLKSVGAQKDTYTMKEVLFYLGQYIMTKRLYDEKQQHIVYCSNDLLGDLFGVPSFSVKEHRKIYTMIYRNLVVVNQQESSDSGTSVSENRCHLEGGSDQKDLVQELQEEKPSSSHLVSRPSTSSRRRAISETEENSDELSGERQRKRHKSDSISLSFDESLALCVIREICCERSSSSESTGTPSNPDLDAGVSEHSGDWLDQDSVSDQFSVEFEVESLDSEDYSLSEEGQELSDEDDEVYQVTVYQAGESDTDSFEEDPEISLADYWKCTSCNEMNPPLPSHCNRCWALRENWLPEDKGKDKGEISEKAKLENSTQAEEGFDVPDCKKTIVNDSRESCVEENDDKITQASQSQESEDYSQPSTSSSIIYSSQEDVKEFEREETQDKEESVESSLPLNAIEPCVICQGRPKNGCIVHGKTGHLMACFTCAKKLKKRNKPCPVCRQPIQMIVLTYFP
Beta apoptosis: inhibitors of cytokine-induced beta cell apoptosis, primary screen, luminescence; AID 435005, 2010; protection from apoptosis, % (test concentration not listed); hit rate 0.8% among 300,000; INS-1E cytokine-induced death, ATP luminescence, 48 h; percent of positive-control rescue, neutral wells zero;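 active = Every replicate reaches about 75%, or at least half do and their mean reaches it too, limit read from the data; inconclusive = At least half of replicates reach the limit but their mean does not; inactive = Under half of replicates reach the limit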;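 also: 0% = cytokine-treated negative control wells and 100% = positive control rescue; higher means more ATP so stronger rescue from cytokine killing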
* marks the source's active call; other numbers are inactive results; ? = inconclusive; . = no result given. This is a sample that favours compounds with a hit; in the whole collection about 5.7% have one here.

SMILES	CSC inhib	T cruzi repl	Calb FLC	SKKanGAS inh	Mdm2 MdmX PPI	Beta apoptosis
O=C(NC(=S)NNC(=O)c1ccco1)c1ccc(Br)cc1	9	-49	54	55*	38	4
Cc1cc(C(=O)Cn2nnc3ccccc3c2=O)c(C)n1Cc1cccs1	0	21	7	1	37	21
CCCCN(C(=O)CCC(=O)Nc1cc(C)on1)C(C(=O)NC1CCCC1)c1ccccc1OCC (stereo unspecified)	.	14	-5	-6	15	-4
Cc1nc(SCC(=O)NCC2CCCO2)c2c3c(sc2n1)CCC3 (stereo unspecified)	-12	7	7	15	24	5
CCn1cc(C(=O)NCc2ccco2)c(=O)c2cc(S(=O)(=O)N3CCC(C)CC3)ccc21	5	-29	8	-1	11	6
CCOc1ccccc1CNC(=O)Cn1ccc2cc(S(=O)(=O)N3CCC(C)CC3)ccc21	64	24	-8	11	24	12
CC(=O)NC1CCCN(O)C(=O)/C=C(\C)CCOC(=O)C(NC(C)=O)CCCN(O)C(=O)/C=C(\C)CCOC(=O)C(NC(C)=O)CCCN(O)C(=O)/C=C(\C)CCOC1=O (stereo unspecified)	-4	?	86*	-6	14	-9
CCCOc1cccc(C(=O)Nc2cccnc2)c1	-6	-13	110*	3	-7	-6
Cc1cccc(NC(=O)c2nc[nH]c2C(=O)NCCCCCNC(=O)OC(C)(C)C)c1	4	.	.	.	32	12
COc1ccc(-c2csc(NC(=O)C3CC(=O)N(Cc4ccccc4)C3)n2)cc1OC (stereo unspecified)	.	16	-15	3	29	2
CCC(C)c1ccccc1NC(=O)c1cc2cccc([N+](=O)[O-])c2[nH]1 (stereo unspecified)	5	65*	17	25	0	-4
COc1cc(/C=N/NC(=O)c2cc(-c3c(C)nn(-c4ccccc4)c3C)n[nH]2)ccc1O	9	-15	-10	87*	-50	35
CCn1c(=NC(=O)CS(=O)(=O)c2ccc(F)cc2)sc2cccc(OC)c21	-7	39	15	6	-8	.
NC[C@H](Cc1ccccc1)NCCCCC1CCCCC1	1	.	.	.	-14	-2
CNC(=O)C1=C(C)Nc2nc3ccccc3n2C1c1ccc(F)cc1 (stereo unspecified)	-26	-9	0	-10	13	-5
O=C(Nc1cccc(Cl)c1N1CCCC1)c1cc2ccccc2o1	74	30	-2	73*	-30	8
CCc1ccc(N2CC(C(=O)N/N=C/c3ccccc3OC)CC2=O)cc1 (stereo unspecified)	-2	-9	-4	3	14	-6
CCn1cc(S(=O)(=O)NC(C)c2cc(OC)ccc2OC)cn1 (stereo unspecified)	-2	-5	-2	0	10	-9
CCOc1ccc(NC(=O)C(CC(=O)O)Cc2ccccc2)cc1 (stereo unspecified)	1	-14	-4	10	-3	-1
CC(C)CNc1nnnc2c1sc1nc(N3CCOCC3)c3c(c12)CC(C)(C)SC3	-6	46	25	23	35	19
CCOC(=O)c1ccc(S(=O)(=O)N2CCN(CC(O)COc3cccc(C(C)=O)c3)CC2)cc1 (stereo unspecified)	-5	-4	1	1	.	-1
CSc1ncccc1C(=O)OCC(=O)NC1CC1	.	.	.	.	1	.
COc1ccccc1C(=O)NCC(=O)OCC(=O)c1cccc2ccccc12	-3	-6	-1	-7	12	-3
Cc1cc2oc(=O)cc(CN(C)Cc3ccccc3Cl)c2cc1C	17	46	7	62*	-12	-4
CCOC(=O)C1=C(Cc2ccc(C)cc2)C(=O)c2ccccc2C1=O	20	-23	28	64*	2	0
SMILES	CSC inhib	T cruzi repl	Calb FLC	SKKanGAS inh	Mdm2 MdmX PPI	Beta apoptosis
Cc1ccc(C(=O)COC(=O)c2cn(-c3ccccc3)nc2-c2ccccc2)cc1[N+](=O)[O-]	?	6	-20	-13	1	99*
COc1cc(-c2nnc(-c3cccs3)o2)cc(OC)c1OC	-6	3	-3	-3	14	0
Cc1ccc(-c2cc(C(F)F)nc(N3CCC(C)CC3)n2)cc1	44	4	-3	63*	1	.
c1ccc(Cc2ccc(OCCCNC3CCCC3)cc2)cc1	46	67*	-2	2	39	1
Cc1cc(Oc2cnn(C(C)(C)C)c(=O)c2Cl)cc(C(C)C)c1	49	19	-7	59*	7	4
Cc1ccc(OCc2cc(C(=O)NCc3ccc(OC(F)(F)F)cc3)no2)cn1	12	-5	9	-3	30	-5
CC1(c2ccccc2)CC(C)(C)N2C(=O)/C(=C3\SC(=S)NC3=O)c3cccc1c32 (stereo unspecified)	105*	-4	-3	114*	.	0
CN1/C(=C\C(=S)NC(=O)c2ccccc2Cl)C(C)(C)c2ccccc21	57	42	-9	5	-5	100*
O=C(Nc1cc(Cl)ccc1Cl)C1Cc2ccccc2O/C1=N\O (stereo unspecified)	-7	1	-2	3	-9	-5
Cc1[nH]c(=O)[nH]c(=O)c1CSc1nnc(CCCCCNC(=O)OC(C)(C)C)o1	-8	-8	-8	9	-6	-2
O=C(Nc1ccc(Cl)cc1)N1CCCN(c2ccc(C(F)(F)F)cc2[N+](=O)[O-])CC1	83*	21	1	16	13	-3
COc1ccc(NC(=S)NC(NC(=O)c2cccc(C)c2)C(Cl)(Cl)Cl)c([N+](=O)[O-])c1 (stereo unspecified)	20	.	.	.	-2	10
O=C(O)c1ccc(CN2C(=O)CSC2=S)cc1	23	7	98*	2	3	-5
O=C(COC(=O)c1cn(-c2ccccc2)nc1-c1ccccc1)c1cccc([N+](=O)[O-])c1	42	20	-4	0	0	102*
CC1CN(CCOc2cccc(Oc3ccccc3)c2)CC(C)O1 (stereo unspecified)	.	-4	-5	5	11	.
Cn1c(-c2cc(Br)ccc2O)n[nH]c1=S	-7	-10	-6	67*	21	-8
CCOC(=O)c1sc(NC(=O)c2ccncc2)c(C#N)c1C	-1	-7	-9	-9	10	10
CCCC(=O)NC(c1ccco1)c1c(O)ccc2ccccc12 (stereo unspecified)	.	-4	62	-9	1	-2
CCn1cc(C(=O)NCCCN2CCCC2)c(=O)c2cc(S(=O)(=O)N3CCc4ccccc4C3)ccc21	9	3	11	2	26	2
COc1ccc(-c2nc3nc(C)c(Cc4ccccc4)c(=O)n3[nH]2)cc1	13	8	-4	24	-20	10
CCCCCOc1ccc(OC(=O)c2ccncc2)cc1	93*	31	1	-2	5	11
COc1cccc(C(=O)OC2CCN(C)CC2)c1	-2	70*	-3	12	-31	-6
Cc1cc(C)cc(OCC(=O)NNC(=S)NC(=O)C2CC2)c1	-5	-9	119*	87*	38	8

Screening results from PubChem.
